ChEMBL document CHEMBL1149817, “Epimers of bicyclo[2.2.2]octan-2-ol derivatives with antiprotozoal activity” (Eur J Med Chem, 2008)

Key:
[1] = tested on: Trypanosoma brucei rhodesiense; assay: Antiprotozoal activity against Trypanosoma brucei rhodesiense STIB900; type: functional, organism-based
L6 = assay: Cytotoxicity against rat L6 cells; type: cell-based
Plasmodium falciparum = assay: Antiprotozoal activity against chloroquine and pyrimethamine-resistant Plasmodium falciparum K1; type: functional, organism-based
Outline: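 Read-out was IC50 against the K1 strain of P. falciparum, which is resistant to chloroquine and pyrimethamine. The table footnote gives values from two independent experiments.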

Row | Compound | IC50 ([1]; Trypanosoma brucei) [µM] | IC50 (L6; l6) [µM] | IC50 (Plasmodium falciparum) [µM] | IC50 (Plasmodium falciparum; Plasmodium falciparum, K1) [µM] | IC50 [1] [µM] | IC50 (L6; Rattus norvegicus, L6) [µM]
1 | CN(C)C12CC(OC(=O)c3ccncc3)C(C(c3ccccc3)C1)C(c1ccccc1)C2 (racemic; 11a) | 1.68 | 12.5 | 0.49 |  |  | 
2 | O=C(OC1CC2(N3CCCCC3)CC(c3ccccc3)C1C(c1ccccc1)C2)c1cccnc1 (stereo in doubt; 6c) | 70.9 | 0.87 |  | 0.48 |  | 
3 | OC1CC2(N3CCCCC3)CC(c3ccccc3)C1C(c1ccccc1)C2 (racemic) |  |  | 2.77 |  | 13.1 | 34.3
4 | O=C(OC1CC2(N3CCCCC3)CC(c3ccccc3)C1C(c1ccccc1)C2)c1ccccc1 (stereo in doubt; 4c) |  | 97.3 | 0.66 |  | 15 | 
5 | CN(C)C12CC(OC(=O)c3cccnc3)C(C(c3ccccc3)C1)C(c1ccccc1)C2 (racemic) |  | 12.2 | 0.5 |  | 1.52 | 
6 | O=C(OC1CC2(N3CCCC3)CC(c3ccccc3)C1C(c1ccccc1)C2)c1ccc(Cl)cc1 (stereo in doubt; 5b) |  | 74.9 | 0.47 |  | 6.27 | 
7 | O=C(OC1CC2(N3CCCC3)CC(c3ccccc3)C1C(c1ccccc1)C2)c1ccccc1 (racemic) |  |  | 0.8 |  | 0.96 | 8.41
8 | CN(C)C12CC(OC(=O)c3ccccc3)C(C(c3ccccc3)C1)C(c1ccccc1)C2 (stereo in doubt; 4a) |  | 9.88 | 2.47 |  | 1.53 | 
9 | CN(C)C12CC(OC(=O)c3ccc(Cl)cc3)C(C(c3ccccc3)C1)C(c1ccccc1)C2 (stereo in doubt; 5a) |  | 9.46 | 0.55 |  | 1.06 | 
10 | O=C(OC1CC2(N3CCCC3)CC(c3ccccc3)C1C(c1ccccc1)C2)c1ccccc1 (stereo in doubt; 4b) |  | 5.08 | 4.5 |  | 4.95 | 
11 | CN(C)C12CC(OC(=O)c3ccccc3)C(C(c3ccccc3)C1)C(c1ccccc1)C2 (racemic) | 1.12 |  | 1.18 |  |  | 6.02
12 | OC1CC2(N3CCCC3)CC(c3ccccc3)C1C(c1ccccc1)C2 (racemic) | 2.53 |  |  | 1.23 |  | 35.4
13 | O=C(OC1CC2(N3CCCC3)CC(c3ccccc3)C1C(c1ccccc1)C2)c1ccncc1 (racemic; 7b) |  | 27.4 | 0.86 |  | 3.49 | 
14 | O=C(OC1CC2(N3CCCCC3)CC(c3ccccc3)C1C(c1ccccc1)C2)c1ccncc1 (racemic; 11c) |  | 21.3 |  | 0.62 | 3.35 | 
15 | O=C(OC1CC2(N3CCCCC3)CC(c3ccccc3)C1C(c1ccccc1)C2)c1ccc(Cl)cc1 (racemic) |  | 23 |  | 1.12 | 1.76 | 
16 | CN(C)C12CC(OC(=O)c3ccc(Cl)cc3)C(C(c3ccccc3)C1)C(c1ccccc1)C2 (racemic) | 2.04 | 4.35 | 1.11 |  |  | 
17 | O=C(OC1CC2(N3CCCC3)CC(c3ccccc3)C1C(c1ccccc1)C2)c1ccncc1 (racemic; 11b) |  |  | 4.49 |  | 1.44 | 26.9
18 | CN(C)C12CC(OC(=O)c3cccnc3)C(C(c3ccccc3)C1)C(c1ccccc1)C2 (stereo in doubt; 6a) |  | 171 | 1.49 |  | 15.9 | 
19 | O=C(OC1CC2(N3CCCC3)CC(c3ccccc3)C1C(c1ccccc1)C2)c1cccnc1 (stereo in doubt; 6b) |  | 24.4 | 0.2 |  | 0.62 | 
20 | O=C(OC1CC2(N3CCCCC3)CC(c3ccccc3)C1C(c1ccccc1)C2)c1cccnc1 (racemic) |  | 21.3 |  |  |  | 
21 | CN(C)C12CC(OC(=O)c3ccncc3)C(C(c3ccccc3)C1)C(c1ccccc1)C2 (racemic; 7a) |  | 26.1 | 1.14 |  | 3.16 | 
22 | O=C(OC1CC2(N3CCCC3)CC(c3ccccc3)C1C(c1ccccc1)C2)c1cccnc1 (racemic) | 1.07 |  | 2.34 |  |  | 18.7
23 | O=C(OC1CC2(N3CCCC3)CC(c3ccccc3)C1C(c1ccccc1)C2)c1ccc(Cl)cc1 (racemic) |  | 7.31 |  | 0.76 | 0.86 | 
24 | O=C(OC1CC2(N3CCCCC3)CC(c3ccccc3)C1C(c1ccccc1)C2)c1ccncc1 (racemic; 7c) |  | 113 | 0.65 |  | 16.9 | 
25 | O=C(OC1CC2(N3CCCCC3)CC(c3ccccc3)C1C(c1ccccc1)C2)c1ccccc1 (racemic) |  | 17.2 |  | 0.77 | 3.12 | 
26 | CN(C)C12CC(O)C(C(c3ccccc3)C1)C(c1ccccc1)C2 (racemic) |  | 158 | 13.1 |  | 3.64 | 
27 | O=C(OC1CC2(N3CCCCC3)CC(c3ccccc3)C1C(c1ccccc1)C2)c1ccc(Cl)cc1 (stereo in doubt; 5c) |  | 104 | 0.79 |  | 37.6 | 
